Reference: ChEMBL document CHEMBL1240321, “Cyclostreptin binds covalently to microtubule pores and lumenal taxoid binding sites” (Nat Chem Biol, 2007)
The source made the active and inactive calls. No cut-off for these calls is given here.

Key:
[1] = Cytotoxicity against human A2780AD cells; assay type: functional, cell-based; conditions: A2780 ADR
A2780 [2] = assay: Cytotoxicity against human A2780 cells; assay type: functional, cell-based
[3] = Cytotoxicity against human A2780-1A9 cells; assay type: functional, cell-based
A549 [4] = assay: Cytotoxicity against human A549 cells; assay type: functional, cell-based
[5] = Displacement of [3H]paclitaxel from microtubule assessed as bound radioligand level at 20 uM treated before radioligand addition by competitive binding assay
[6] = Binding affinity to microtubule
[7] = Displacement of [3H]epothilone B from microtubule assessed as bound radioligand level at 20 uM treated after radioligand addition by competitive binding assay
[8] = Displacement of [3H]discodermolide from microtubule assessed as bound radioligand level at 20 uM treated before radioligand addition by competitive binding assay
[9] = Displacement of [3H]discodermolide from microtubule assessed as bound radioligand level at 20 uM treated after radioligand addition by competitive binding assay
[10] = Displacement of [3H]epothilone B from microtubule assessed as bound radioligand level at 20 uM treated before radioligand addition by competitive binding assay
[11] = Displacement of [3H]paclitaxel from microtubule assessed as bound radioligand level at 20 uM treated after radioligand addition by competitive binding assay
A2780 ADR = assay: Cytotoxicity against human A2780AD cells at 5 uM; assay type: functional, cell-based
1A9/ptx-22 = assay: Cytotoxicity against human 1A9PTX22 cells at 5 uM; assay type: functional, cell-based
1A9/ptx-10 = assay: Cytotoxicity against human 1A9PTX10 cells at 5 uM; assay type: functional, cell-based
A2780 [12] = assay: Induction of mitotic cell cycle arrest in human A2780 cells assessed as accumulation of cells at G2+M phase at 5 uM after 24 hrs by flow cytometry (Rvb= 20%); assay type: functional
[13] = Induction of mitotic cell cycle arrest in human A2780AD cells assessed as accumulation of cells at G2+M phase at 5 uM after 24 hrs by flow cytometry (Rvb= 20.5%); assay type: functional, A2780 ADR
A2780-1A9 = assay: Cytotoxicity against human A2780-1A9 cells at 5 uM; assay type: functional, cell-based
[14] = Induction of mitotic cell cycle arrest in human A2780AD cells assessed as accumulation of cells at G1/G0 phase at 5 uM after 24 hrs by flow cytometry (Rvb= 59.2%); assay type: functional, A2780 ADR
A2780 [15] = assay: Induction of mitotic cell cycle arrest in human A2780 cells assessed as accumulation of cells at G1/G0 phase at 5 uM after 24 hrs by flow cytometry (Rvb= 60%); assay type: functional
[16] = Induction of mitotic cell cycle arrest in human A2780AD cells assessed as accumulation of cells at SubG1 phase at 5 uM after 24 hrs by flow cytometry (Rvb= 4.1%); assay type: functional, A2780 ADR
A2780 [17] = assay: Cytotoxicity against human A2780 cells at 5 uM; assay type: functional, cell-based
A549 [18] = assay: Cytotoxicity against human A549 cells at 5 uM; assay type: functional, cell-based
A2780 [19] = assay: Induction of mitotic cell cycle arrest in human A2780 cells assessed as accumulation of cells at SubG1 phase at 5 uM after 24 hrs by flow cytometry (Rvb= 2.5%); assay type: functional
A2780 [20] = assay: Induction of mitotic cell cycle arrest in human A2780 cells assessed as accumulation at S phase at 5 uM after 24 hrs by flow cytometry (Rvb= 17.5%); assay type: functional
[21] = Induction of mitotic cell cycle arrest in human A2780AD cells assessed as accumulation at S phase at 5 uM after 24 hrs by flow cytometry (Rvb= 16.2%); assay type: functional, A2780 ADR
[22] = Binding affinity to microtubule pretreated with cyclostreptin
Outline: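 Glutaraldehyde-crosslinked microtubules (60 µM) were preincubated overnight at 22 °C with 66 µM cyclostreptin in GAB (3.4 M glycerol, 10 mM NaPi, 1 mM EGTA, 6 mM MgCl2, pH 6.7) plus 0.1 mM GTP, then dialyzed 5 h against the same buffer. Flutax-2 (50 nM) was titrated with these microtubules, and the association constant for Flutax-2 binding was calculated.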

A549 [23] = assay: Induction of mitotic cell cycle arrest in human A549 cells assessed as accumulation of cells at SubG1 phase at 20 nM after 24 hrs by flow cytometry (Rvb= 25%); assay type: functional
[24] = Induction of mitotic cell cycle arrest at G1/G0 phase in potoroo PtK2 cells 10 uM after 7 hrs by flow cytometry (Rvb= 60%); assay type: functional, Potorous tridactylus
PtK2 [25] = assay: Induction of microtubule bundle formation in potoroo PtK2 cells at 10 uM treated for 7 hrs followed by compound washout measured after 48 hrs; conditions: Potorous tridactylus
PtK2 [26] = assay: Displacement of Flutax-2 from microtubule in potoroo PtK2 cells at 100 uM; conditions: Potorous tridactylus
[27] = Induction of micronucleation in potoroo PtK2 cells at 2 uM after 7 hrs by flow cytometry; assay type: functional, Potorous tridactylus
PtK2 [28] = assay: Induction of microtubule bundle formation in potoroo PtK2 cells at 2 uM after 7 hrs by flow cytometry; assay type: cell-based; conditions: Potorous tridactylus
PtK2 [29] = assay: Induction of micronucleation in potoroo PtK2 cells at 10 uM after 7 hrs by flow cytometry; conditions: Potorous tridactylus
A2780 [30] = assay: Induction of mitotic cell cycle arrest in human A2780 cells assessed as accumulation of cells at G2+M phase at 15 nM after 24 hrs by flow cytometry (Rvb= 20%); assay type: functional
[31] = Induction of micronucleation in potoroo PtK2 cells at 10 uM after 7 hrs by flow cytometry; assay type: functional, Potorous tridactylus
A2780 [32] = assay: Induction of mitotic cell cycle arrest in human A2780 cells assessed as accumulation of cells at SubG1 phase at 15 nM after 24 hrs by flow cytometry (Rvb= 2.5%); assay type: functional
A2780 [33] = assay: Induction of mitotic cell cycle arrest in human A2780 cells assessed as accumulation at S phase at 15 nM after 24 hrs by flow cytometry (Rvb= 17.5%); assay type: functional
[34] = Cytotoxicity against human 1A9PTX10 cells; assay type: functional, cell-based; conditions: 1A9/ptx-10
PtK2 [35] = assay: Induction of microtubule bundle formation in potoroo PtK2 cells at 5 uM after 7 hrs by flow cytometry; assay type: cell-based; conditions: Potorous tridactylus
A549 [36] = assay: Induction of mitotic cell cycle arrest in human A549 cells assessed as accumulation of cells at G2+M phase at 20 nM after 24 hrs by flow cytometry (Rvb= 19.6%); assay type: functional
A549 [37] = assay: Induction of mitotic cell cycle arrest in human A549 cells assessed as accumulation of cells at G1/G0 phase at 20 nM after 24 hrs by flow cytometry (Rvb= 39.2%); assay type: functional
[38] = Induction of micronucleation in potoroo PtK2 cells at 5 uM after 7 hrs by flow cytometry; assay type: functional, Potorous tridactylus
[39] = Cytotoxicity against human 1A9PTX22 cells; assay type: functional, cell-based; conditions: 1A9/ptx-22
A2780 [40] = assay: Induction of mitotic cell cycle arrest in human A2780 cells assessed as accumulation of cells at G1/G0 phase at 15 nM after 24 hrs by flow cytometry (Rvb= 60%); assay type: functional
[41] = Micronucleation in potoroo PtK2 cells at 10 uM treated for 7 hrs followed by compound washout measured after 48 hrs by flow cytometry; conditions: Potorous tridactylus

## CC(=O)O[C@@]12CO[C@@H]1C[C@H](O)[C@@]1(C)C(=O)[C@H](O)C3=C(C)[C@@H](OC(=O)[C@H](O)[C@@H](NC(=O)OC(C)(C)C)c4ccccc4)C[C@@](O)([C@@H](OC(=O)c4ccccc4)[C@H]21)C3(C)C [DOCETAXEL]
[1]
  IC50: 0.285 µM
A2780 [2]
  IC50: 0.0005 µM
[3]
  IC50: 0.0006 µM
A549 [4]
  IC50: 0.0072 µM

## C/C(=C\c1csc(C)n1)[C@@H]1C[C@@H]2O[C@]2(C)CCC[C@H](C)[C@H](O)[C@@H](C)C(=O)C(C)(C)[C@@H](O)CC(=O)O1 [PATUPILONE]
[5]
  Activity: 33%
[6]
  Kd: 0.0013 µM
[7]
  Activity: 9%
[8]
  Activity: 79%
[9]
  Activity: 76%
[10]
  Activity: 9%
[11]
  Activity: 31%

## CC1=C[C@H]2[C@@H](O)[C@H](C)[C@@H](O)[C@@H]2[C@H]2[C@@H]3[C@H]4C(=O)O[C@@H]5CC[C@@](C)(O[C@@H]4[C@@H]5C)[C@@H]3C[C@@H]12
A2780 ADR
  Activity: inactive
1A9/ptx-22
  Activity: inactive
1A9/ptx-10
  Activity: inactive
A2780 [12]
  Activity: 16%
[13]
  Activity: 21.5%
A2780-1A9
  Activity: inactive
[14]
  Activity: 56.9%
A2780 [15]
  Activity: 58.7%
[16]
  Activity: 2%
A2780 [17]
  Activity: inactive
A549 [18]
  Activity: inactive
A2780 [19]
  Activity: 2.8%
A2780 [20]
  Activity: 22.5%
[21]
  Activity: 19.6%

## C=C/C=C\[C@H](C)[C@H](OC(N)=O)[C@@H](C)[C@H](O)[C@@H](C)C/C(C)=C\[C@H](C)[C@@H](O)[C@@H](C)/C=C\[C@@H](O)C[C@@H]1OC(=O)[C@H](C)[C@@H](O)[C@H]1C [DISERMOLIDE]
[6]
  Kd: 0.00018 µM
[8]
  Activity: 31%
[9]
  Activity: 27%

## CC(=O)O[C@H]1C(=O)[C@]2(C)[C@@H](OC(=O)[C@H](C)NC(=O)c3ccc(-c4c5cc(F)c(=O)cc-5oc5cc(O)c(F)cc45)c(C(=O)O)c3)C[C@H]3OC[C@@]3(OC(C)=O)[C@H]2[C@H](OC(=O)c2ccccc2)[C@]2(O)C[C@H](OC(=O)[C@H](O)[C@@H](NC(=O)c3ccccc3)c3ccccc3)C(C)=C1C2(C)C [FLUTAX 2]
[6]
  Kd: 0.014 µM
[22]
  Activity: inactive

## C/C(=C\c1csc(C)n1)[C@@H]1C[C@@H]2O[C@@H]2CCC[C@H](C)[C@H](O)[C@@H](C)C(=O)C(C)(C)[C@@H](O)CC(=O)O1 [EPOTHILONE A]
[5]
  Activity: 49%
[6]
  Kd: 0.028 µM
[7]
  Activity: 49%
[8]
  Activity: 96%
[9]
  Activity: 95%
[10]
  Activity: 49%
[11]
  Activity: 46%

## CC(=O)O[C@H]1C(=O)[C@@]2(C)[C@H]([C@H](OC(=O)c3ccccc3)[C@]3(O)C[C@H](OC(=O)[C@H](O)[C@@H](NC(=O)c4ccccc4)c4ccccc4)C(C)=C1C3(C)C)[C@]1(OC(C)=O)CO[C@@H]1C[C@@H]2O [PACLITAXEL]
A549 [23]
  Activity: 36.9%
[24]
  Activity: 50%
PtK2 [25]
  Activity: Active
PtK2 [26]
  Activity: Active
[27]
  Activity: 4%
PtK2 [28]
  Activity: 4%
[6]
  Kd: 0.07 µM
[1]
  IC50: 0.9 µM
PtK2 [29]
  Activity: 4%
A2780 [30]
  Activity: 70.8%
[3]
  IC50: 0.0011 µM
[31]
  Activity: 4%
A2780 [32]
  Activity: 15.7%
A2780 [33]
  Activity: 7%
[34]
  IC50: 0.03 µM
PtK2 [35]
  Activity: 4%
A549 [36]
  Activity: 8.85%
A549 [37]
  Activity: 8.4%
[38]
  Activity: 4%
[39]
  IC50: 0.019 µM
A2780 [40]
  Activity: 6.5%
[41]
  Activity at 10 µM: 40%

## CC1=C[C@H]2[C@@H](O)[C@H](C)[C@@H](O)[C@@H]2[C@H]2[C@H]3[C@@H](C[C@@H]12)[C@@]1(C)CC[C@H]2OC(=O)[C@]34O[C@@]4(O1)[C@@H]2C
A2780 ADR
  Activity: inactive
1A9/ptx-22
  Activity: inactive
1A9/ptx-10
  Activity: inactive
A2780-1A9
  Activity: inactive
A2780 [17]
  Activity: inactive
A549 [18]
  Activity: inactive
